TAAR1 antag: human TAAR1 antagonists, primary screen, Fluo-8 calcium fluorescence, CHO RD-HGA16 cells; Trace amine-associated receptor 1 (Homo sapiens), Q96RJ0; hit rate 1.5% among 360,000; antagonist; inhibition, % at 3 µM; AID 624466, 2012;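 active = inhibition above a per-plate cutoff, the mean inhibition of test compounds on that plate plus 3 SD, cut at about 49% in these data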;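 also: 0% = DMSO plus EC80 beta-PEA response and 100% = DMSO alone without agonist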
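System: RD-HGA16 CHO cells with stable hTAAR1 and Gα16 | Probe or stimulus: EC80 β-phenethylamine stimulus | Dosing: 3 µM, single point | Times: Dye loading 75 min at 37 °C, then 30 min room temperature | Measured by: Fluo-8 calcium-sensitive fluorescence | Read-out basis: % inhibition of agonist calcium response | Replicates: n of 1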
TAAR1 ag: human TAAR1 agonists, primary screen, Fluo-8 calcium fluorescence, CHO RD-HGA16 cells; activation, % at 3 µM; vehicle wells 0%, saturating PEA agonist 100%; hit rate 0.99% among 360,000; Trace amine-associated receptor 1 (Homo sapiens), Q96RJ0;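 active = activation above the mean activation of all test compounds in the run plus 3 SD, cut at about 38% in these data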
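System: CHO-derived RD-HGA16 cells with stable Gα16 and human TAAR1. Times: 17-24 h plating, Fluo-8 75 min 37 °C, 30 min RT. Measured by: calcium-sensitive Fluo-8 signal, excitation 470-495, emission 515-575 nm. Read-out basis: % activation relative to PEA EC100 response. Control set: DMSO and PEA EC100. Repeats: no replicates (n 1).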
V1aR counter: agonists of human V1a receptor, primary screen, counter-screen for OXTR agonist project, fluorescence, CHO-V1R cells | Vasopressin V1a receptor (Homo sapiens), P37288 | Fluo-8 calcium fluorescence, agonist mode; 0% DMSO, 100% 3 nM vasopressin | activation, % at 3 µM | hit rate 0.25% among 320,000 | AID 2797, 2010;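 active = activation above the mean activation of all tested compounds plus 3 SD, per screening run, cut at about 20% in these data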;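 also: signal is peak over basal fluorescence ratio across a 100 second FLIPR read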
Target sequence (P37288 whole entry, looked up): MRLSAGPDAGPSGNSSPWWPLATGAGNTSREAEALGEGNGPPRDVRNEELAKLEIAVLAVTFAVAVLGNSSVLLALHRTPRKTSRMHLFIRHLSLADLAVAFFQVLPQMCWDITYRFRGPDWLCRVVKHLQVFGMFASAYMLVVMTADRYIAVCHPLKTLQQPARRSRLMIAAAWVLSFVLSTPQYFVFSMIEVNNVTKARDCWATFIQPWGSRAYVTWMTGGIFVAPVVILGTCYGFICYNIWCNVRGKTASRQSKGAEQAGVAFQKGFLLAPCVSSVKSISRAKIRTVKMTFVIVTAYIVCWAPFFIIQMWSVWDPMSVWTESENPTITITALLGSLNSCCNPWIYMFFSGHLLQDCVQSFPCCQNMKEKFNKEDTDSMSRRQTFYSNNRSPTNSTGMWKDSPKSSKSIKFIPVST
OXTR potentiator: human OXTR potentiators, primary screen, fluorescence, CHO-OTR cells, Fluo-8 calcium; Fluo-8 calcium fluorescence, potentiator mode; 0% = oxytocin EC15, 100% = EC100; activation, % at 3 µM; hit rate 0.061% among 320,000; AID 2445, 2010;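 active = activation above that plate's cutoff, the mean activation of tested compounds plus 3 SD, cut at about 6.6% in these data, passing the limit was not always enough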;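 also: 100% uses oxytocin at 75 nM as the full agonist control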
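Material: CHO-OTR cells, human receptor; compound dosing: single dose, 3.0 µM nominal final compound concentration; schedule: 6 min compound pre-incubation at room temperature, 100 s kinetic read; measured by: kinetic Fluo-8 calcium fluorescence; read-out basis: % activation vs EC15 and EC100 oxytocin; controls: EC15 oxytocin alone as 0%, 75 nM oxytocin as 100%; replicates: singlicate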
OXTR agonist: human OXTR agonists, primary screen, fluorescence, CHO-OTR cells, Fluo-8 calcium. Fluo-8 calcium fluorescence; normalized: DMSO 0%, oxytocin 100%. activation, % at 3 µM. AID 2435, 2010. Oxytocin receptor (Homo sapiens), P30559. hit rate 0.32% among 320,000;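 active = activation above the mean of all tested compounds plus 3 SD, cutoff set per screening run, cut at about 20% in these data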;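 also: peak over basal fluorescence ratio from a 100 s FLIPR kinetic read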
TAAR1 ag confirm: human TAAR1 agonists, retest of hits, confirmation, Fluo-8 calcium fluorescence, CHO RD-HGA16 cells. shares compounds with TAAR1 ag. scaled: DMSO 0%, maximal phenethylamine 100%. activation, % at 3 µM. hit rate 82% among 2,400. AID 651783, 2012;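 active = activation above a cutoff set at the run's mean compound activation plus 3 SD, cut at about 39% in these data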
Ga16 ag counter: nonselective calcium mobilization agonists, CHO-Ga16 cells, counter-screen for hTAAR1 agonist project, cell-based, fluorescence, CHO-Ga16 parental line; activation, % at 3 µM; Fluo-8 calcium fluorescence; normalized to maximal ATP response, DMSO zero; hit rate 50% among 2,400; shares compounds with TAAR1 ag;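 active = activation above the run cutoff, the mean activation over all tested wells plus 3 SD, cut at about 12% in these data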;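 also: 0% = DMSO wells and 100% = maximal ATP response on the peak over basal ratio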
TAAR1 desensitize: TAAR1 desensitization by agonist hits, confirmation, counter-screen for TAAR1 agonist project, cell-based, fluorescence, tachyphylaxis; shares compounds with TAAR1 ag; CHO RD-HGA16 hTAAR1, Fluo-8 calcium, beta-PEA response inhibition; inhibition, % at 3 µM; hit rate 46% among 2,400; AID 651951, 2012;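 active = inhibition above the run cutoff, the mean inhibition of all test compounds plus 3 SD, cut at about 49% in these data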;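 also: beta-PEA stimulus applied at its EC80; loss of beta-PEA calcium signal after compound pretreatment read as receptor desensitization; 0% = DMSO with beta-PEA at EC80 and 100% = DMSO alone without agonist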
Ga16 nonsel ant: inhibition of ATP-evoked calcium response in CHO-Ga16 cells, counter-screen for TAAR1 agonist project, cell-based, fluorescence; hit rate 39% among 2,400; shares compounds with TAAR1 ag; inhibition, % at 3 µM; CHO-Ga16 ATP-induced calcium, Fluo-8 fluorescence;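 active = inhibition above the plate's mean compound inhibition plus 3 SD, computed per plate, cut at about 22% in these data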;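 also: 0% = EC80 ATP with DMSO and 100% = DMSO wells without ATP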
An asterisk follows results filed as active; / = not tested or not shown. Most compounds without a hit are left out; they make up all but 2.3% or so of the library.

SMILES	TAAR1 antag	TAAR1 ag	V1aR counter	OXTR potentiator	OXTR agonist	TAAR1 ag confirm	Ga16 ag counter	TAAR1 desensitize	Ga16 nonsel ant
COc1cccc(N=Nc2c(N)[nH]n3c(=O)c4c(nc23)CCCC4)c1	6	-1	-2	-6	-2	/	/	/	/
Cc1cccc(N2C(=O)N3[C@H]4c5ccccc5OC[C@@H]4[C@@H](c4ccccc4)[C@@]3(C)C2=O)c1	-13	4	1	0	0	/	/	/	/
O=C(Nc1cccc(S(=O)(=O)N2CCCCC2)c1)c1ccc(Cl)nc1	20	13	10	-9	12	/	/	/	/
O=C(NCc1ccccc1)[C@@H]1CCCN1C(=O)[C@H]1CCCN1C(=O)c1c(F)cccc1F	-11	1	/	/	/	/	/	/	/
O=c1c2ccccc2c(C=Nc2cccc(O)c2)c(O)n1-c1ccc2c(c1)OCO2	41	62*	2	-15	6	82*	41*	67*	26*
CC(Sc1nnc(Cc2ccccc2)o1)C(=O)NC1(C#N)CCCCC1 (configuration not stated)	2	4	0	-5	0	/	/	/	/
CCCCc1c(-c2ccccc2OC)ncn1Cc1cccc(F)c1	-14	1	/	/	/	/	/	/	/
CCOC(=O)c1c(S(=O)(=O)NCCc2cccs2)c(C)n(C)c1C	-32	55*	1	0	-1	7	2	7	6
CCCN1C(=O)S/C(=C\c2ccc(N3CCOCC3)o2)C1=O	40	56*	7	4	2	60*	53*	45	44*
CC(Cc1ccccc1)N/C=C1\CC(=O)NC1=O (configuration not stated)	53*	74*	1	-1	1	72*	0	23	6
CCOC(=O)C1=C(N)N2C(=O)C(C)SC2=C(C(=O)OCC)C1c1ccccc1 (configuration not stated)	3	7	1	-10	0	/	/	/	/
c1ccc2c(c1)CC(N1CCCCC1)c1ccccc1S2 (configuration not stated)	-17	-2	-2	15	-1	/	/	/	/
COc1ccc(OC)c(NC(=O)C2(C)CCN2C(C)C)c1 (configuration not stated)	9	-1	/	/	/	/	/	/	/
Cc1ccc(SC/C(O)=C(\C#N)c2nc3ccccc3n2C)cc1	56*	52*	2	-8	3	31	51*	19	53*
COc1ccccc1-c1cccc2nccn12	-3	1	/	/	/	/	/	/	/
CCn1c(CSc2nc(C)cc(C)n2)nnc1SCC(=O)Nc1nc(-c2ccccc2)cs1	45	59*	6	-16	8	65*	32*	44	33*
O=c1[nH]c(CN(CCc2ccccc2)S(=O)(=O)c2ccc(Cl)cc2)nc2ccccc12	73*	79*	-1	-6	-2	90*	14*	95*	24*
c1ccc(CCNCc2cccs2)nc1	-19	52*	/	/	/	66*	0	28	8
CN1CCN(c2ccc(NC(=O)c3ccc([N+](=O)[O-])o3)cc2Cl)CC1	4	45*	0	0	2	55*	1	28	12
C[C@H](CO)N1C[C@H](C)[C@H](CN(C)C(=O)NC2CCCCC2)Oc2ncc(Br)cc2C1=O	-11	2	/	/	/	/	/	/	/
COc1ccc(C2N(C(=O)C(F)(F)F)C(C)CN2S(=O)(=O)c2ccc(C)cc2)cc1 (configuration not stated)	-4	-4	0	-15	-2	/	/	/	/
N#C/C(=C\c1coc2ccc(O)cc2c1=O)C(=O)Nc1nc2ccccc2s1	104*	480*	308*	-13	257*	316*	295*	102*	95*
Cc1ccc(OCC(=O)NNC(=S)NC(=O)c2cccs2)c(C)c1	-12	0	/	/	/	/	/	/	/
Fc1ccc2nc(-c3ccc(CN4CCC5(CC4)CNc4ccccc45)cc3)c(-c3ccccc3)nc2c1	-21	-3	/	/	/	/	/	/	/
O[C@@H](Cc1ccccc1)[C@@H](/C=C/c1ccccc1)NCCc1ccccc1	36	53*	/	/	/	90*	18*	48	24*
SMILES	TAAR1 antag	TAAR1 ag	V1aR counter	OXTR potentiator	OXTR agonist	TAAR1 ag confirm	Ga16 ag counter	TAAR1 desensitize	Ga16 nonsel ant
O=C(c1ccccc1)c1ccc(OCC(O)CNCc2ccc(F)cc2)cc1 (configuration not stated)	13	48*	/	/	/	48*	19*	20	24*
CS(=O)(=O)N(Cc1ccccc1)c1ccc(C(=O)N2CCc3ccccc3C2)cc1	91*	93*	3	-19	2	101*	8	97*	25*
CCc1c(-c2cccc(F)c2)ncn1CCc1ccccc1OC	-20	6	/	/	/	/	/	/	/
CSc1cccc(CN2CCC(n3nccc3NC(=O)C3CC3)CC2)c1	-26	0	1	-6	2	/	/	/	/
CC(N=C1NS(=O)(=O)c2ccccc21)C(=O)OCC(=O)N(C)C1CCS(=O)(=O)C1 (configuration not stated)	2	13	0	0	-1	/	/	/	/
O=C(O)c1cccc(N2C(=O)c3cccc4c(Cl)ccc(c34)C2=O)c1	2	0	0	-13	1	/	/	/	/
Cc1ccc(-n2nnnc2SCC(=O)NCC2CCCO2)cc1C (configuration not stated)	-18	2	/	/	/	/	/	/	/
CCOC(=O)c1[nH]cnc1C(=O)Nc1cccc(OC)c1	-9	1	1	-17	-1	/	/	/	/
COC(=O)C1=C(C)N(C)C(=NCc2cccc(C(F)(F)F)c2)NC1c1ccccc1C(F)(F)F (configuration not stated)	26	11	/	/	/	/	/	/	/
N/C(Cc1cccc2ccccc12)=N\OC(=O)c1ccccc1F	33	70*	/	/	/	81*	0	47	3

Compound activity deposited in PubChem by The Scripps Research Institute Molecular Screening Center.
